# Experimental data taken from ChEMBL document CHEMBL5107942, “Boron-based hybrids as novel scaffolds for the development of drugs with neuroprotective properties” (RSC Med Chem, 2021).
# Calls of active or inactive are those of the source. The rule behind the calls is not given here.
# What was measured:
# SH-SY5Y [1] = assay: Neuroprotective activity against amyloid beta (1 to 42)-induced neurotoxicity in human SH-SY5Y cells assessed as increase in cell viability at 0.1 to 100 uM incubated for 24 hrs by MTT assay; type: functional, cell-based; details: dose 0.1-100 µM
# How it was run: (§1)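 Differentiated SH-SY5Y cells co-treated 24 h with compound (0.1–100 μM) and Aβ1-42 (20 μM). Vehicle 0.1% DMSO; 1% Triton X positive control. MTT added for 3 h at 37 °C, formazan dissolved in DMSO, absorbance read at 570 nm. Mean ± SD from at least six independent experiments.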
# SH-SY5Y [2] = assay: Neuroprotective activity against amyloid beta (1 to 42)-induced neurotoxicity in human SH-SY5Y cells assessed as increase in cell viability at 50 uM incubated for 24 hrs by LDH release assay; type: functional
# How it was run: (§2)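 Differentiated SH-SY5Y cells exposed 24 h to compound with Aβ1-42 (20 μM). Supernatant mixed 1:1 with LDH reaction mixture and held 30 min at room temperature. Lactate-to-pyruvate conversion with NAD+ reduction read as absorbance at 490 nm. Mean ± SD, at least six independent experiments.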
# SH-SY5Y [3] = assay: Neuroprotective activity against amyloid beta (1 to 42)-induced Alzheimer's disease model in human SH-SY5Y cells assessed as inhibition of apoptosis at 25 uM incubated for 24 hrs by Hoechst 33258 staining fluorescence microscopy; type: functional, cell-based
# How it was run: (§3)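 RA/BDNF-differentiated SH-SY5Y cells incubated 24 h with Aβ1-42 (20 μM) alone or with test agent at 25 or 50 μM. Fixed in 4% paraformaldehyde in PBS, 30 min at 4 °C. Stained with 1 mM Hoechst 33258 for 5 min at room temperature. Nuclear morphology examined by fluorescence microscopy.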
# SH-SY5Y [4] = assay: Neuroprotective activity against amyloid beta (1 to 42)-induced Alzheimer's disease model in human SH-SY5Y cells assessed as protection against amyloid beta (1 to 42)-induced nuclear integrity damage at 25 uM incubated for 24 hrs by Hoechst 33258 staining fluorescence microscopy; type: functional, cell-based; how it was run: as §3
# SH-SY5Y [5] = assay: Antioxidant activity against amyloid beta (1 to 42)-induced Alzheimer's disease model in human SH-SY5Y cells assessed as decrease of TOS level at 50 uM; type: functional, cell-based
# How it was run: (§4)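 Differentiated SH-SY5Y cells: grown in DMEM:F12 with 10% FBS, then 10 μg/mL retinoic acid for 5 days, then serum-free medium with 10 μM retinoic acid and 25 ng/mL BDNF. Co-exposed 24 h to Aβ1-42 (20 μM) plus compound. Vehicle 0.1% DMSO. Automated kits on culture samples. TAC: ABTS decolorization at 660 nm, Trolox calibration. TOS: ferrous-to-ferric chelator oxidation, H2O2 calibration, µM H2O2 equivalent/L. n = 6.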
# SH-SY5Y [6] = assay: Neuroprotective activity against amyloid beta (1 to 42)-induced Alzheimer's disease model in human SH-SY5Y cells assessed as decrease in AChE activity at 25 uM incubated for 24 hrs by Colorimetric assay; type: functional; set-up: scale not given: the % may be the effect or the level left
# How it was run: (§5)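 SH-SY5Y cells grown in DMEM:F12 with 10% FBS, differentiated with retinoic acid for 5 days, then serum-free medium with 10 μM retinoic acid plus 25 ng/mL BDNF, used within 10 days. Co-treated with 20 μM Aβ1-42 for 24 h; DMSO ≤0.1% vehicle. Cells lysed 15 min at room temperature, centrifuged; AChE measured in supernatant by colorimetric kit at 410 nm.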
# SH-SY5Y [7] = assay: Neuroprotective activity against amyloid beta (1 to 42)-induced neurotoxicity in human SH-SY5Y cells assessed as increase in cell viability at 50 uM incubated for 24 hrs by MTT assay; type: functional; how it was run: as §1
# SH-SY5Y [8] = assay: Neuroprotective activity against amyloid beta (1 to 42)-induced neurotoxicity in human SH-SY5Y cells assessed as increase in cell viability at 25 uM incubated for 24 hrs by MTT assay; type: functional; how it was run: as §1
# SH-SY5Y [9] = assay: Neuroprotective activity against amyloid beta (1 to 42)-induced Alzheimer's disease model in human SH-SY5Y cells assessed as protection against amyloid beta (1 to 42)-induced nuclear integrity damage at 50 uM incubated for 24 hrs by Hoechst 33258 staining fluorescence microscopy; type: functional, cell-based; how it was run: as §3
# SH-SY5Y [10] = assay: Antioxidant activity against amyloid beta (1 to 42)-induced Alzheimer's disease model in human SH-SY5Y cells assessed as increase of TAC level at 25 uM by ABTS assay; type: functional, cell-based; how it was run: as §4
# SH-SY5Y [11] = assay: Neuroprotective activity against amyloid beta (1 to 42)-induced Alzheimer's disease model in human SH-SY5Y cells assessed as reduction in necrosis rate at 25 to 50 uM incubated for 24 hrs by Annexin V-FITC/propidium iodide staining flow cytometry; type: functional, cell-based; details: dose 25-50 µM, DDE = dose-dependent effect
# How it was run: (§6)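 Differentiated SH-SY5Y cells given 24 h Aβ1-42 (20 μM) with or without compound. 5 x 10^4 cells pelleted and resuspended in 1X binding buffer. Annexin V-FITC and PI added, 5 min in the dark, then fixed in 4% paraformaldehyde. Flow cytometry sorted cells into viable, early apoptotic, late apoptotic/necrotic and necrotic fractions.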
# SH-SY5Y [12] = assay: Antioxidant activity against amyloid beta (1 to 42)-induced Alzheimer's disease model in human SH-SY5Y cells assessed as decrease of TOS level at 25 uM; type: functional, cell-based; how it was run: as §4
# SH-SY5Y [13] = assay: Neuroprotective activity against amyloid beta (1 to 42)-induced neurotoxicity in human SH-SY5Y cells assessed as increase in cell viability at 100 uM incubated for 24 hrs by MTT assay; type: functional; how it was run: as §1
# SH-SY5Y [14] = assay: Neuroprotective activity against amyloid beta (1 to 42)-induced Alzheimer's disease model in human SH-SY5Y cells assessed as decrease in AChE activity at 50 uM incubated for 24 hrs by Colorimetric assay; type: functional; set-up: scale not given: the % may be the effect or the level left; how it was run: as §5
# [15] = Genotoxicity in human blood assessed as frequency of sister chromatid exchange at 0.1 to 100 uM by BrdU/Giemsa staining based fluorescence assay; type: toxicity, tissue-based; details: dose 0.1-100 µM
# How it was run: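 Human peripheral blood cultured in PB-MAX karyotyping medium with phytohemagglutinin; compounds added just before incubation. BrdU added; demecolcine at 70 h 30 min. Then 0.075 M KCl hypotonic treatment, methanol/acetic acid (3:1) fixation, slides aged 3 days, fluorescence plus Giemsa staining. 25 second-division metaphases (42–46 chromosomes) scored per condition; result given as SCEs/cell.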
# SH-SY5Y [16] = assay: Neuroprotective activity against amyloid beta (1 to 42)-induced neurotoxicity in human SH-SY5Y cells assessed as increase in cell viability at 100 uM incubated for 24 hrs by LDH release assay; type: functional; how it was run: as §2
# SH-SY5Y [17] = assay: Neuroprotective activity against amyloid beta (1 to 42)-induced Alzheimer's disease model in human SH-SY5Y cells assessed as inhibition of apoptosis at 50 uM incubated for 24 hrs by Hoechst 33258 staining fluorescence microscopy; type: functional, cell-based; how it was run: as §3
# [18] = Induction of DNA damage in human blood assessed as increase in 8-OH-dG level at 0.1 to 100 uM incubated for 24 hrs; type: toxicity, tissue-based; details: dose 0.1-100 µM
# How it was run: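 Heparinized human peripheral blood cultured with phytohemagglutinin in PB-MAX medium, with compounds added at culture start. 8-OH-dG measured by competitive ELISA (8-OH-dG–AChE conjugate competing for monoclonal antibody). Detects free and DNA-incorporated 8-OH-dG. Read at 405–420 nm.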
# SH-SY5Y [19] = assay: Neuroprotective activity against amyloid beta (1 to 42)-induced neurotoxicity in human SH-SY5Y cells assessed as increase in cell viability at 25 uM incubated for 24 hrs by LDH release assay; type: functional; how it was run: as §2
# SH-SY5Y [20] = assay: Neuroprotective activity against amyloid beta (1 to 42)-induced Alzheimer's disease model in human SH-SY5Y cells assessed as reduction in necrosis rate incubated for 24 hrs by Annexin V-FITC/propidium iodide staining flow cytometry; type: functional; set-up: scale not given: the % may be the effect or the level left; how it was run: as §6
# SH-SY5Y [21] = assay: Antioxidant activity against amyloid beta (1 to 42)-induced Alzheimer's disease model in human SH-SY5Y cells assessed as increase of TAC level at 50 uM by ABTS assay; type: functional, cell-based; how it was run: as §4
SMILES,Activity (SH-SY5Y [1]),Activity (SH-SY5Y [2]) [%],Activity (SH-SY5Y [3]),Activity (SH-SY5Y [4]),Activity (SH-SY5Y [5]),Activity (SH-SY5Y [6]) [%],Activity (SH-SY5Y [7]) [%],Activity (SH-SY5Y [8]) [%],Activity (SH-SY5Y [9]),Activity (SH-SY5Y [10]),Activity (SH-SY5Y [11]),Activity (SH-SY5Y [12]),Activity (SH-SY5Y [13]) [%],Activity (SH-SY5Y [14]) [%],Activity [15],Activity (SH-SY5Y [16]) [%],Activity (SH-SY5Y [17]),Activity [18],Activity (SH-SY5Y [19]) [%],Activity (SH-SY5Y [20]) [%],further results
CC1(C)C2CC3OB(CNC(=O)CCCC[C@H]4CCSS4)O[C@]3(C)C1C2 (stereo partly drawn),Active,67.37,Active,Active,Active,18.77,29.94,25.14,Active,Active,Dde,Active,32.92,22.96,Non-Toxic,70.65,Active,Non-Toxic,62.91,68.38,Activity (SH-SY5Y [21]): Active
"O=C(O)CCCCC1CCSS1 (stereo not drawn) [LIPOIC ACID, ALPHA]",Active,58.68,Active,Active,Active,13.17,19.01,14.78,Active,Active,Dde,Active,20.73,16.66,Non-Toxic,59.86,Active,Non-Toxic,53.05,65.97,Activity (SH-SY5Y [21]): Active
CC12CC3CC(C)(C1)CC(N)(C3)C2 [MEMANTINE],Active,59.15,Active,Active,Active,14.57,19.38,17.27,Active,Active,Dde,Active,17.08,19.47,Non-Toxic,57.28,Active,Non-Toxic,56.81,61.67,Activity (SH-SY5Y [21]): Active
